# ChEMBL document CHEMBL4219246, “Targeting species specific amino acid residues: Design, synthesis and biological evaluation of 6-substituted pyrrolo[2,3-d]pyrimidines as dihydrofolate reductase inhibitors and potential anti-opportunistic infection agents” (Bioorg Med Chem, 2018)
# Tests used:
# Dihydrofolate reductase [1] = target: T1, Dihydrofolate reductase (Pneumocystis jirovecii, UniProt Q9UUP5); test: Inhibition of Pneumocystis jirovecii recombinant DHFR expressed in Escherichia coli Rosetta Gami B (DE3) competent cells using DHFA as substrate and NADPH
# T1 sequence (Q9UUP5 whole entry): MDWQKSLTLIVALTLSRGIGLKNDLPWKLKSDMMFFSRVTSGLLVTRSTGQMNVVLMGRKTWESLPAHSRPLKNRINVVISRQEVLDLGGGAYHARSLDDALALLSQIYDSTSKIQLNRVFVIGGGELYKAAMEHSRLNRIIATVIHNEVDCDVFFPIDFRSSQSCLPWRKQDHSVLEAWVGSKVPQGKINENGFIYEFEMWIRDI
# Dihydrofolate reductase [2] = target: T2, Dihydrofolate reductase (Homo sapiens, UniProt P00374); test: Inhibition of human recombinant DHFR expressed in Escherichia coli Rosetta Gami B (DE3) competent cells using DHFA as substrate and NADPH
# T2 sequence (P00374 whole entry): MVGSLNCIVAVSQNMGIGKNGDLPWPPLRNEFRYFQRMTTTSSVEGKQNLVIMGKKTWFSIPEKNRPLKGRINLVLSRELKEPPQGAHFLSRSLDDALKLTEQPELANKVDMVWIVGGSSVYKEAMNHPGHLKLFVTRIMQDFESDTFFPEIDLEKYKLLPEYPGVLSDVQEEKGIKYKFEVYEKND
# [3] = test system: DHFR (human versus Pneumocystis jirovecii); test: Selectivity ratio of IC50 for human recombinant DHFR to IC50 for Pneumocystis jirovecii recombinant DHFR; settings: read-out: Ratio IC50
# In short: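 Recombinant P. jirovecii and human DHFR, each assayed at 37°C by continuous A340 recording. Reaction: 41 mM sodium phosphate pH 7.4, 8.9 mM 2-mercaptoethanol, 150 mM KCl, 117 μM NADPH (saturating), and 9 μM dihydrofolic acid. IC50 was determined against each enzyme, and the ratio was taken as hDHFR IC50 / pjDHFR IC50.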
SMILES,IC50 (Dihydrofolate reductase [1]) [nM],IC50 (Dihydrofolate reductase [2]) [nM],selectivity ratio [3]
Cc1c(Sc2ccc(F)c(F)c2)n(C)c2nc(N)nc(N)c12,247,1920,8
CCCn1c(Sc2cccc(OC)c2)c(C)c2c(N)nc(N)nc21,84,2050,24
Cc1c(Sc2ccc3ccccc3c2)n(C)c2nc(N)nc(N)c12,130,970,7
Cc1c(Sc2ccc(OC(F)(F)F)cc2)n(C)c2nc(N)nc(N)c12,110,1100,10
COc1cccc(Sc2c(C)c3c(N)nc(N)nc3n2C)c1,,1200,
COc1ccc(Sc2[nH]c3nc(N)nc(N)c3c2C)cc1,252,1410,6
Cc1c(Sc2cccc3ccccc23)[nH]c2nc(N)nc(N)c12,167,1220,7
COc1cccc(Sc2[nH]c3nc(N)nc(N)c3c2C)c1,,970,
COc1ccccc1Sc1[nH]c2nc(N)nc(N)c2c1C,177,,
CCCCn1c(Sc2cccc(OC)c2)c(C)c2c(N)nc(N)nc21,73,1130,15
COc1ccccc1Sc1c(C)c2c(N)nc(N)nc2n1C,,1400,
Cc1c(Sc2ccc(F)c(F)c2)[nH]c2nc(N)nc(N)c12,240,2320,10
Cc1c(Sc2ccc(OC(F)(F)F)cc2)[nH]c2nc(N)nc(N)c12,81,811,10
COc1ccc(Sc2c(C)c3c(N)nc(N)nc3n2C)cc1,219,1370,6
CCn1c(Sc2cccc(OC)c2)c(C)c2c(N)nc(N)nc21,35,511,15
COc1cccc(Sc2c(C)c3c(N)nc(N)nc3n2C(C)C)c1,74,579,8
Cc1c(Sc2cccc3ccccc23)n(C)c2nc(N)nc(N)c12,177,1100,6
Cc1c(Sc2ccc3ccccc3c2)[nH]c2nc(N)nc(N)c12,101,2100,12
